Data as given in ChEMBL document CHEMBL3769357, “Phosphoramidate protides of five flavones and their antiproliferative activity against HepG2 and L-O2 cell lines” (Eur J Med Chem, 2016).

Legend:
[1] = test system: HepG2; assay: Induction of cell cycle arrest in human HepG2 cells assessed as accumulation at S phase at IC50 after 24 hrs by propidium iodide staining-based flow cytometry (reference value: 16.1%); assay type: functional
[2] = test system: HepG2; assay: Antiproliferative activity against human HepG2 cells after 48 hrs by MTT assay; assay type: functional, cell-based; conditions: HepG2, 48 h
Outline: (§1)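 After 48 h, MTT (5 mg/mL in PBS) added, 4 h at 37 °C, DMSO added, absorbance read at 570 nm. IC50 is the 50% growth-inhibition concentration, mean of three independent experiments.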

[3] = test system: HepG2; assay: Induction of cell cycle arrest in human HepG2 cells assessed as accumulation at G0/G1 phase at IC50 after 24 hrs by propidium iodide staining-based flow cytometry (reference value: 67.5%); assay type: functional
[4] = test system: HepG2; assay: Induction of apoptosis in human HepG2 cells assessed as early apoptotic cells at IC50 after 4 hrs by annexin V-FITC/propidium iodide staining-based flow cytometry (reference value: 0.41%); assay type: functional
[5] = test system: HepG2; assay: Induction of apoptosis in human HepG2 cells assessed as early apoptotic cells at IC50 after 24 hrs by annexin V-FITC/propidium iodide staining-based flow cytometry (reference value: 0.41%)
[6] = test system: HepG2; assay: Induction of apoptosis in human HepG2 cells assessed as viable cells at IC50 after 24 hrs by annexin V-FITC/propidium iodide staining-based flow cytometry (reference value: 90.5%); assay type: functional
[7] = Cytotoxicity against human LO2 cells after 48 hrs by MTT assay; assay type: cell-based; conditions: L02, 48 h; outline: as §1
[8] = test system: HepG2; assay: Induction of apoptosis in human HepG2 cells assessed as nectrotic cells at IC50 after 4 hrs by annexin V-FITC/propidium iodide staining-based flow cytometry (reference value: 0.46%); assay type: functional
[9] = test system: HepG2; assay: Induction of apoptosis in human HepG2 cells assessed as late apoptotic cells at IC50 after 24 hrs by annexin V-FITC/propidium iodide staining-based flow cytometry (reference value: 1.77%); assay type: functional
[10] = test system: HepG2; assay: Induction of apoptosis in human HepG2 cells assessed as viable cells at IC50 after 4 hrs by annexin V-FITC/propidium iodide staining-based flow cytometry (reference value: 98.6%); assay type: functional
[11] = test system: HepG2; assay: Induction of apoptosis in human HepG2 cells assessed as nectrotic cells at IC50 after 24 hrs by annexin V-FITC/propidium iodide staining-based flow cytometry (reference value: 6.70%); assay type: functional
[12] = test system: HepG2; assay: Induction of cell cycle arrest in human HepG2 cells assessed as accumulation at G2/M phase at IC50 after 24 hrs by propidium iodide staining-based flow cytometry (reference value: 16.4%); assay type: functional
[13] = test system: HepG2; assay: Induction of apoptosis in human HepG2 cells assessed as late apoptotic cells at IC50 after 4 hrs by annexin V-FITC/propidium iodide staining-based flow cytometry (reference value: 0.53%); assay type: functional
[14] = test system: HepG2; assay: Selectivity index, ratio of IC50 for human LO2 cells to human HepG2 cells

Row | Compound | IC50 [2] [µM] | IC50 [7] [µM] | Ratio IC50 [14] | also measured
1 | COC(=O)[C@H](C)NP(=O)(Oc1ccccc1)Oc1cc(OC(C)=O)c2c(=O)c(-c3ccc(OC(C)=O)cc3)coc2c1 (stereo not given in full) | 6.6 | 11.9 | 1.803 | Activity [1]: 1.8%; Activity [3]: 1.6%; Activity [4]: 0.74%; Activity [5]: 3.99%; Activity [6]: 74.34%; Activity [8]: 0.97%; Activity [9]: 3.06%; Activity [10]: 97.07%; Activity [11]: 18.62%; Activity [12]: 96.6%; Activity [13]: 1.22%
2 | COC(=O)[C@H](CC(C)C)NP(=O)(Oc1ccccc1)Oc1cc(O)c2c(=O)c(-c3ccc(O)cc3)coc2c1 (stereo not given in full) | 72.3 | 48.2 | 0.667 | 
3 | COC(=O)CNP(=O)(Oc1ccccc1)Oc1cc(OC(C)=O)c2c(=O)cc(-c3ccc(OC(C)=O)cc3)oc2c1 (stereo not given) | 47.8 | > 100 | >2.092 | 
4 | COC(=O)[C@H](C)NP(=O)(Oc1ccccc1)Oc1ccc2c(=O)c(-c3ccc(OC(C)=O)cc3)coc2c1 (stereo not given in full) | 5.5 | 24.3 | 4.418 | Activity [1]: 1.2%; Activity [3]: 0.7%; Activity [4]: 0.69%; Activity [5]: 44.16%; Activity [6]: 51.19%; Activity [8]: 0.76%; Activity [9]: 2.56%; Activity [10]: 97.12%; Activity [11]: 2.08%; Activity [12]: 98.1%; Activity [13]: 1.43%
5 | COC(=O)[C@H](C)NP(=O)(Oc1ccccc1)Oc1cc(O)c2c(=O)cc(-c3ccc(O)cc3)oc2c1 (stereo not given in full) | 34.7 | 35.3 | 1.017 | 
6 | COC(=O)CNP(=O)(Oc1ccccc1)Oc1cc(OC(C)=O)c2c(=O)cc(-c3ccc(OC(C)=O)c(OC(C)=O)c3)oc2c1 (stereo not given) | 26.4 | 57.1 | 2.163 | 
7 | COC(=O)[C@H](C)NP(=O)(Oc1ccccc1)Oc1cc(O)c2c(=O)cc(-c3ccccc3)oc2c1 (stereo not given in full) | 35.3 | 62.3 | 1.765 | 
8 | COC(=O)[C@H](CC(C)C)NP(=O)(Oc1ccccc1)Oc1cc(OC(C)=O)c2c(=O)c(-c3ccc(OC(C)=O)cc3)coc2c1 (stereo not given in full) | 54 | 60.1 | 1.113 | 
9 | C#Cc1cccc(Nc2ncnc3cc(OCCOC)c(OCCOC)cc23)c1 [ERLOTINIB] | 5.8 | 18.5 | 3.19 | 
10 | COC(=O)[C@H](CC(C)C)NP(=O)(Oc1ccccc1)Oc1cc(O)c2c(=O)cc(-c3ccccc3)oc2c1 (stereo not given in full) | > 100 | > 100 |  | 
11 | COC(=O)[C@H](Cc1ccccc1)NP(=O)(Oc1ccccc1)Oc1cc(OC(C)=O)c2c(=O)c(-c3ccc(OC(C)=O)cc3)coc2c1 (stereo not given in full) | 63.2 | > 100 | 1.582 | 
12 | COC(=O)CNP(=O)(Oc1ccccc1)Oc1cc(O)c2c(=O)cc(-c3ccc(O)c(O)c3)oc2c1 (stereo not given) | 47.7 | 47.7 | 1 | 
13 | COC(=O)[C@H](CC(C)C)NP(=O)(Oc1ccccc1)Oc1cc(OC(C)=O)c2c(=O)cc(-c3ccc(OC(C)=O)c(OC(C)=O)c3)oc2c1 (stereo not given in full) | 21 | 38.2 | 1.819 | 
14 | O=c1cc(-c2ccc(O)c(O)c2)oc2cc(O)cc(O)c12 [LUTEOLIN] | 34.7 | > 100 | >2.882 | 
15 | COC(=O)[C@H](Cc1ccccc1)NP(=O)(Oc1ccccc1)Oc1cc(O)c2c(=O)c(-c3ccc(O)cc3)coc2c1 (stereo not given in full) | > 100 | > 100 |  | 
16 | COC(=O)[C@H](Cc1ccccc1)NP(=O)(Oc1ccccc1)Oc1ccc2c(=O)c(-c3ccc(OC(C)=O)cc3)coc2c1 (stereo not given in full) | 60.2 | > 100 | >1.66 | 
17 | COC(=O)[C@H](Cc1ccccc1)NP(=O)(Oc1ccccc1)Oc1cc(O)c2c(=O)cc(-c3ccccc3)oc2c1 (stereo not given in full) | > 100 | > 100 |  | 
18 | COC(=O)[C@@H](NP(=O)(Oc1ccccc1)Oc1cc(O)c2c(=O)cc(-c3ccc(O)c(O)c3)oc2c1)C(C)C (stereo not given in full) | 16.6 | 8.2 | 0.494 | 
19 | COC(=O)[C@H](Cc1ccccc1)NP(=O)(Oc1ccccc1)Oc1cc(OC(C)=O)c2c(=O)cc(-c3ccc(OC(C)=O)c(OC(C)=O)c3)oc2c1 (stereo not given in full) | 27.1 | 30.3 | 1.118 | 
20 | COC(=O)CNP(=O)(Oc1ccccc1)Oc1ccc2c(=O)c(-c3ccc(OC(C)=O)cc3)coc2c1 (stereo not given) | > 100 | > 100 |  | 
21 | COC(=O)[C@H](Cc1ccccc1)NP(=O)(Oc1ccccc1)Oc1cc(O)c2c(=O)cc(-c3ccc(O)cc3)oc2c1 (stereo not given in full) | 36.6 | > 100 | >2.732 | 

Row | Compound | IC50 [2] [µM] | IC50 [7] [µM] | Ratio IC50 [14] | also measured
22 | COC(=O)[C@H](Cc1ccccc1)NP(=O)(Oc1ccccc1)Oc1ccc2c(=O)c(-c3ccc(O)cc3)coc2c1 (stereo not given in full) | 52.1 | 39.3 | 0.754 | 
23 | COC(=O)[C@H](CC(C)C)NP(=O)(Oc1ccccc1)Oc1cc(O)c2c(=O)cc(-c3ccc(O)cc3)oc2c1 (stereo not given in full) | 37.2 | 52.8 | 1.419 | 
24 | COC(=O)[C@@H](NP(=O)(Oc1ccccc1)Oc1cc(O)c2c(=O)cc(-c3ccccc3)oc2c1)C(C)C (stereo not given in full) | 21.1 | > 100 | >5 | 
25 | COC(=O)[C@H](CC(C)C)NP(=O)(Oc1ccccc1)Oc1ccc2c(=O)c(-c3ccc(OC(C)=O)cc3)coc2c1 (stereo not given in full) | 60 | 44.8 | 0.747 | 
26 | COC(=O)CNP(=O)(Oc1ccccc1)Oc1cc(OC(C)=O)c2c(=O)c(-c3ccc(OC(C)=O)cc3)coc2c1 (stereo not given) | 39.7 | 55.2 | 1.39 | 
27 | COC(=O)[C@@H](NP(=O)(Oc1ccccc1)Oc1cc(O)c2c(=O)cc(-c3ccc(O)cc3)oc2c1)C(C)C (stereo not given in full) | 27.3 | 26 | 0.952 | 
28 | COC(=O)CNP(=O)(Oc1ccccc1)Oc1cc(O)c2c(=O)c(-c3ccc(O)cc3)coc2c1 (stereo not given) | > 100 | 44.5 | <0.445 | 
29 | COC(=O)[C@H](CC(C)C)NP(=O)(Oc1ccccc1)Oc1cc(OC(C)=O)c2c(=O)cc(-c3ccc(OC(C)=O)cc3)oc2c1 (stereo not given in full) | 22.1 | 59.8 | 2.706 | 
30 | COC(=O)[C@H](C)NP(=O)(Oc1ccccc1)Oc1cc(OC(C)=O)c2c(=O)cc(-c3ccc(OC(C)=O)c(OC(C)=O)c3)oc2c1 (stereo not given in full) | 27.3 | 51.2 | 1.875 | 
31 | COC(=O)CNP(=O)(Oc1ccccc1)Oc1ccc2c(=O)c(-c3ccc(O)cc3)coc2c1 (stereo not given) | 48.8 | > 100 | 2.049 | 
32 | COC(=O)[C@H](CC(C)C)NP(=O)(Oc1ccccc1)Oc1ccc2c(=O)c(-c3ccc(O)cc3)coc2c1 (stereo not given in full) | 66 | 47.7 | 0.723 | 
33 | COC(=O)[C@@H](NP(=O)(Oc1ccccc1)Oc1cc(OC(C)=O)c2c(=O)cc(-c3ccc(OC(C)=O)cc3)oc2c1)C(C)C (stereo not given in full) | 18.4 | 29.4 | 1.59 | 
34 | COC(=O)CNP(=O)(Oc1ccccc1)Oc1cc(O)c2c(=O)cc(-c3ccc(O)cc3)oc2c1 (stereo not given) | 59.7 | 71.5 | 1.198 | 
35 | COC(=O)[C@H](C)NP(=O)(Oc1ccccc1)Oc1ccc2c(=O)c(-c3ccc(O)cc3)coc2c1 (stereo not given in full) | 28.8 | 20.5 | 0.712 | 
36 | COC(=O)[C@H](Cc1ccccc1)NP(=O)(Oc1ccccc1)Oc1cc(O)c2c(=O)cc(-c3ccc(O)c(O)c3)oc2c1 (stereo not given in full) | 15.7 | 39.1 | 2.49 | 
37 | COC(=O)[C@H](C)NP(=O)(Oc1ccccc1)Oc1cc(O)c2c(=O)c(-c3ccc(O)cc3)coc2c1 (stereo not given in full) | 57.2 | 15.7 | 0.274 | 
38 | COC(=O)[C@H](Cc1ccccc1)NP(=O)(Oc1ccccc1)Oc1cc(OC(C)=O)c2c(=O)cc(-c3ccc(OC(C)=O)cc3)oc2c1 (stereo not given in full) | 38.5 | 45.9 | 1.192 | 
39 | COC(=O)CNP(=O)(Oc1ccccc1)Oc1cc(O)c2c(=O)cc(-c3ccccc3)oc2c1 (stereo not given) | 42.6 | 96.5 | 2.265 | 
40 | O=c1cc(-c2ccccc2)oc2cc(O)cc(O)c12 [CHRYSIN] | > 100 | > 100 |  | 
41 | COC(=O)[C@H](CC(C)C)NP(=O)(Oc1ccccc1)Oc1cc(O)c2c(=O)cc(-c3ccc(O)c(O)c3)oc2c1 (stereo not given in full) | 22.4 | 34 | 1.581 | 
